HCV core dimer: HCV core protein dimerization inhibition | TR-FRET GST/Flag-core106 dimerization, 1536-well | AID 1899 | 300,000 compounds, 0.33% hits | inhibition, % at 5 µM;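 active means inhibition above the mean of all tested compounds plus 3 SD, set per screening campaign, cut at about 45% in these data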
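test system = GST/Flag-tagged HCV core106 proteins | probe or stimulus = Eu donor and XL665 acceptor anti-tag antibodies | times = compound-protein-antibody incubation 4 h at 22.5 °C | signal = TR-FRET, excitation 340 nm, emission 617 and 671 nm | measure = percent inhibition of core106 dimerization signal | controls = wells lacking GST-core106 and wells with excess unlabelled core106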
ABHD5-PLIN5 inh: ABHD5-PLIN5 protein interaction inhibition; Q00G26+Q8WTS1; Split G. princeps luciferase complementation, luminescence, 4 h; inhibition, % at 4 µM; 360,000 compounds, 0.78% hits;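 active means inhibition above the mean inhibition across every tested compound plus 3 SD, cut at about 22% in these data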;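 further: 0% = DMSO only wells and the 100% control is not disclosed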
A3A deaminase: inhibitors of human APOBEC3A DNA deaminase; P31941; recombinant A3A, FAM/TAMRA ssDNA deamination fluorescence; inhibition, % at 20 µM; 330,000 compounds, 0.41% hits; AID 493011;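 active means at least 40% inhibition at 20 µM here, with at most 30% in a related deaminase screen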;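 further: plate controls were A3A with DMSO for no effect and wells lacking A3A enzyme for full effect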
PRMT1 FP inh: blocks human protein arginine methyltransferase 1 | recombinant PRMT1, activity-based probe fluorescence polarization | inhibition, % at 2.79 µM | 370,000 compounds, 1.3% hits;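 active means inhibition above about 21% made by adding two undisclosed values, limit read from the data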
NS3 helicase inh: HCV NS3 helicase inhibition; 290,000 compounds, 0.56% hits; inhibition, % at 10.9 µM; NS3 helicase DNA unwinding, Cy5 molecular beacon fluorescence;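 active means inhibition above the mean of all tested compounds plus 3 SD, set per campaign, cut at about 35% in these data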;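 further: 0% = DMSO wells and 100% = thioflavine S control wells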
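Test system: hepatitis C virus NS3 helicase domain fragment enzyme. Also added: annealed dual-labelled DNA beacon duplex, ATP-started. Timing: 60 min unwinding reaction at 25 °C after ATP addition. Technique: Cy5 fluorescence. Measure: % inhibition of unwinding.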
A3G deaminase: APOBEC3G (human) deaminase inhibition; Q9HC16; 330,000 compounds, 0.28% hits; recombinant A3G, ssDNA deamination FAM/TAMRA fluorescence; inhibition, % at 20 µM; AID 493012;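 active means inhibition of at least 40% at 20 µM, with no more than 30% in the related APOBEC3A deaminase screen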;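 further: plate controls were DMSO wells with A3G for no effect and wells lacking A3G enzyme for full effect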
Target sequence (Q9HC16 whole entry, looked up): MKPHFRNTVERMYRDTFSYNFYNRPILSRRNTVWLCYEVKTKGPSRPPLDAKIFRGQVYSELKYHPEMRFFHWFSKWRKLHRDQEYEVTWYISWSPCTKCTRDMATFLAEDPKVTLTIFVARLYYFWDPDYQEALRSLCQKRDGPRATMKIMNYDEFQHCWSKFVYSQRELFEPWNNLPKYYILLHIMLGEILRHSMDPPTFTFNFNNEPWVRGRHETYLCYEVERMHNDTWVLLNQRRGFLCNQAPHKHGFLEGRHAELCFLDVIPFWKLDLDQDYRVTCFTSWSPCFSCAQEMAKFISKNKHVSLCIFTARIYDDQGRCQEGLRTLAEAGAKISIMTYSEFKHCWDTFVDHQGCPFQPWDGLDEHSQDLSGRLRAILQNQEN
APOBEC3G confirm: confirmation of human APOBEC3G DNA deaminase inhibitors | shares compounds with A3G deaminase | recombinant A3G ssDNA deaminase, UDG/FAM-TAMRA fluorescence | inhibition, % at 20 µM | 890 compounds, 72% hits;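 active means inhibition reaching a set limit in any replicate at 20 µM, the limit being 80% of the first screen's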
UDG A3G counter: inhibits E. coli UDG, flagging false APOBEC3G inhibitors. UDG counterscreen, FAM/TAMRA oligo fluorescence. shares compounds with A3G deaminase. 710 tested, under 10 active. inhibition, % at 20 µM. AID 504715;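 active means compounds giving 40% or more inhibition at 20 µM in any one of the three replicates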;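 further: plate controls were DMSO wells with UDG and oligo for no effect and DMSO wells lacking both for full effect; inhibitors lower the FAM signal released by uracil excision and alkaline cleavage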
Target sequence (P12295 whole entry, looked up): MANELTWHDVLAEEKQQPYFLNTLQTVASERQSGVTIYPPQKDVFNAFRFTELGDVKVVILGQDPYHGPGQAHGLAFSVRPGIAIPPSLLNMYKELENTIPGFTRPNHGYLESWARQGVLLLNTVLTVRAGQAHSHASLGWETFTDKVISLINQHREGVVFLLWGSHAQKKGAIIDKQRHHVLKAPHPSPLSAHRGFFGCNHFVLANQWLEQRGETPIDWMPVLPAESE
Active calls of the source: *; nt = no result shown. The list is not random: actives were taken first. Their share in the collection is about 2.9%.

SMILES	HCV core dimer	ABHD5-PLIN5 inh	A3A deaminase	PRMT1 FP inh	NS3 helicase inh	A3G deaminase	APOBEC3G confirm	UDG A3G counter
COc1ccc(-n2c(=S)[nH]c3sc(-c4ccccc4)cc3c2=O)c(OC)c1	18	-3	4	1	-2	6	nt	nt
CC(C)c1ccc(C(=O)N2CCCCC2c2cc(C(=O)NCc3cccnc3)no2)cc1 (stereo not drawn)	nt	6	nt	-2	nt	nt	nt	nt
Cn1cc(Br)c(C(=O)N/N=C/c2cc3c(cc2Cl)OCO3)n1	nt	0	-2	-1	-9	-2	nt	nt
CC(C)Cn1c(-c2cccc(S(=O)(=O)N3CCOCC3)c2)n[nH]c1=S	nt	-9	-1	-1	nt	44*	69*	1
CC1CCCCC12NC(=O)N(CC(=O)NCCc1c[nH]c3ccccc13)C2=O (stereo not drawn)	nt	-12	-2	-2	nt	-9	nt	nt
CCN(CC)C(=O)[C@H]1C[C@H](CC(=O)NCc2cccc(C(F)(F)F)c2)C(=O)N2CCc3c([nH]c4cc(-c5ccco5)ccc34)[C@]12C	nt	13	1	nt	nt	-1	nt	nt
O=C1C=CC(=O)C(C2=C3C(=O)N(CCc4ccccc4)CC(=O)N3CCC2)=C1	16	nt	3	88*	19	90*	93*	3
C/C(=N\Nc1ccccc1C)c1cccnc1	0	4	-5	1	4	61*	12	1
COc1cccc2c1C(=O)c1ccc3ccccc3c1C2=O	11	-27	-10	nt	-45	65*	22*	-3
O=C(NC1CCCCN(Cc2cccc(C(F)(F)F)c2)C1=O)c1ccc(F)cc1 (stereo not drawn)	nt	nt	nt	-2	nt	nt	nt	nt
COCCCN(CCCN)Cc1ccco1	-6	2	-2	4	13	71*	20	4
CC(=O)c1ccc(NC(=O)C(C)OC(=O)CCCN=C2NS(=O)(=O)c3ccccc32)cc1 (stereo not drawn)	0	1	4	-5	nt	7	nt	nt
CC(C)NC(=NCc1ccc(Cl)cc1Cl)Nc1ccccc1	-9	1	2	-2	-20	7	nt	nt
Cc1ccc(-n2nnnc2-c2cccs2)cc1[N+](=O)[O-]	0	-3	1	-1	nt	-3	nt	nt
CCn1c(-c2ccc([N+](=O)[O-])cc2)n[nH]c1=S	-5	-1	-2	1	3	46*	73*	4
CCCCNc1ncnc2[nH]ncc12	nt	11	nt	1	nt	nt	nt	nt
Cc1cncc(NCc2cccc(Cl)c2)n1	nt	2	nt	-4	nt	nt	nt	nt
COc1ccc(-n2c(=S)[nH]c3c(sc(=S)n3-c3ccccc3)c2=O)c(OC)c1	0	-4	3	19	-3	44*	36*	-3
COc1ccc(OC)c2c1C(=O)c1ccccc1C2=O	1	nt	-4	52*	-43	56*	-11	-2
S=c1[nH]nc(-c2cccnc2)n1/N=C/c1ccccc1	-3	1	-3	-5	-15	44*	80*	-3
CC(=O)Nc1cc(OC(C)=O)c2nonc2c1OC(C)=O	1	18	2	59*	7	76*	70*	nt
S=c1nc(-c2cc(Cl)cc(Cl)c2)[nH][nH]1	-2	-5	-3	4	7	-13	nt	nt
COC(=O)c1ccccc1NC(=O)c1sc(=S)n(C)c1N	1	2	-1	2	16	40*	41*	4
COC(=O)[C@]12C[C@H](CC(=O)NCc3cccs3)C(=O)N(Cc3ccc4c(c3)OCO4)C1=C[C@H](C(C)(C)C)O[C@@H]2C	nt	nt	nt	0	nt	nt	nt	nt
Cc1ccsc1-c1n[nH]c(=S)n1CC(C)C	-7	0	-3	-3	6	44*	90*	-2
SMILES	HCV core dimer	ABHD5-PLIN5 inh	A3A deaminase	PRMT1 FP inh	NS3 helicase inh	A3G deaminase	APOBEC3G confirm	UDG A3G counter
O=C(Nc1cc(S(=O)(=O)N2CCOCC2)ccc1N1CCCCC1)c1ccc(Cl)cc1	nt	-4	3	0	nt	59*	68*	-1
N#C/C(=C\c1ccc(O)c(O)c1)C(=O)Nc1cccc2ncccc12	65*	4	8	10	9	52*	59*	-2
Cc1cc(=S)[nH]c2c(C)cccc12	-1	6	-2	2	-1	79*	-1	-6
CCCc1ccc(C2=Nn3c(nnc3C(C)C)SC2)cc1	16	-3	-1	nt	4	50*	23	7
CCOC(=O)N1CCN(c2ccnc3cc(Cl)ccc23)CC1	-9	-4	-1	0	1	58*	-59	-3
COc1ccc(OCc2n[nH]c(=S)n2Cc2ccco2)cc1	0	3	-3	2	7	43*	72*	10
CCC(Oc1ccccc1)C(=O)Nc1ccc(C)c(S(=O)(=O)N2CCOCC2)c1 (stereo not drawn)	1	0	2	2	nt	81*	-1	nt
CC1CCCC2(C1)NC(=S)N(c1ccccc1)N2 (stereo not drawn)	-3	2	-5	1	6	39	nt	nt
CN(CCO)c1cccc2c1S(=O)(=O)N[C@@H](Cc1ccccc1)CO2	nt	8	nt	5	nt	nt	nt	nt
Nc1n[nH]c(=S)n1-c1ccc(Cl)cc1	-3	-7	-2	1	7	52*	63*	0
Nn1c(COc2ccc(Cl)cc2)n[nH]c1=S	-5	-9	1	4	-8	53*	58*	3
C[C@@H]1CC2OC(=O)[C@@]3(C)C(=O)CC[C@@](C)(C23)[C@@]1(O)CCc1ccoc1 (stereo partly drawn)	7	8	-7	-5	-1	-10	nt	nt

High-throughput results: PubChem, several laboratories
